Test results as given in ChEMBL document CHEMBL1145062, “Conformationally defined retinoic acid analogues. 5. Large-scale synthesis and mammary cancer chemopreventive activity for (2E,4E,6Z,8E)-8-(3',4'-dihydro-1'(2'H)-naphthalen-1'-ylidene)-3,7-dimethyl-2,4,6-octatrienoic acid (9cUAB30)” (2003).

Assays:
Rattus norvegicus [1] = experiment: Anti cancer activity of compound was measured by final body weight(g) of rat in 200 mg/kg diet after MNU intravenous injection; type: functional
Outline: (§1)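 Female rats housed five per cage on 4% Teklad rodent diet; single intravenous MNU via jugular vein at 50 days of age. Retinoid mixed into diet (Patterson–Kelly liquid–solid blender; stability checked by HPLC) and fed continuously from 53 days of age; n = 20 per group; diet-only MNU control group. Weighed weekly; body weight and liver, uterus, ovary weights (g per 100 g body weight) taken at study end.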

Rattus norvegicus [2] = experiment: Anti cancer activity of compound was measured by weight of liver in gram per 100 g body weight of rat in 100 mg/kg diet after MNU intravenous injection; type: functional; outline: as §1
Rattus norvegicus [3] = experiment: Anti cancer activity of compound was measured by weight of uterus in gram per 100 g body weight of rat in 200 mg/kg diet after MNU intravenous injection; type: functional; outline: as §1
Rattus norvegicus [4] = experiment: Anti cancer activity of compound was measured by weight of ovaries in gram per 100 g body weight of rat in 100 mg/kg diet after MNU intravenous injection; type: functional, Female gonad; outline: as §1
Rattus norvegicus [5] = experiment: Anti cancer activity of compound was measured by weight of uterus in gram per 100 g body weight of rat in 100 mg/kg diet after MNU intravenous injection; type: functional; outline: as §1
Rattus norvegicus [6] = experiment: Anti cancer activity of compound was measured by weight of ovaries in gram per 100 g body weight of rat in 200 mg/kg diet after MNU intravenous injection; type: functional, Female gonad; outline: as §1
Rattus norvegicus [7] = experiment: Anti cancer activity of compound was measured by weight of liver in gram per 100 g body weight of rat in 200 mg/kg diet after MNU intravenous injection; type: functional; outline: as §1
Rattus norvegicus [8] = experiment: Anti cancer activity of compound was measured by final body weight(g) of rat in 100 mg/kg diet after MNU intravenous injection; type: functional; outline: as §1

CC(=C\C=C\C(C)=C\C(=O)O)/C=C1\CCCc2ccccc21
Body weight (Rattus norvegicus [1]): 272 g | Organ weight (Rattus norvegicus [2]): 2.96 g | Organ weight (Rattus norvegicus [3]): 0.21 g | Organ weight (Rattus norvegicus [4]): 0.046 g | Organ weight (Rattus norvegicus [5]): 0.16 g | Organ weight (Rattus norvegicus [6]): 0.052 g | Organ weight (Rattus norvegicus [7]): 3.11 g | Body weight (Rattus norvegicus [8]): 271 g
